In publication PMC7003535 (Environmental science & technology, 2020):
pEC50: −log10 of the molar value.

Columns and labels:
gmAhr1a [1] = target: T1, gmAhr1a (Gadus morhua, UniProt A0A6H1Z2L5); assay: XRE luciferase reporter gene assay in COS-7 cells, gmAhr1a with gmArnt1; type: cell-based, Atlantic cod (Gadus morhua); settings: for Activation of transcription of XRE-controlled luciferase reporter gene: increasing concentrations; for Shape of concentration-response: at higher concentrations
T1 sequence (A0A6H1Z2L5 1-957): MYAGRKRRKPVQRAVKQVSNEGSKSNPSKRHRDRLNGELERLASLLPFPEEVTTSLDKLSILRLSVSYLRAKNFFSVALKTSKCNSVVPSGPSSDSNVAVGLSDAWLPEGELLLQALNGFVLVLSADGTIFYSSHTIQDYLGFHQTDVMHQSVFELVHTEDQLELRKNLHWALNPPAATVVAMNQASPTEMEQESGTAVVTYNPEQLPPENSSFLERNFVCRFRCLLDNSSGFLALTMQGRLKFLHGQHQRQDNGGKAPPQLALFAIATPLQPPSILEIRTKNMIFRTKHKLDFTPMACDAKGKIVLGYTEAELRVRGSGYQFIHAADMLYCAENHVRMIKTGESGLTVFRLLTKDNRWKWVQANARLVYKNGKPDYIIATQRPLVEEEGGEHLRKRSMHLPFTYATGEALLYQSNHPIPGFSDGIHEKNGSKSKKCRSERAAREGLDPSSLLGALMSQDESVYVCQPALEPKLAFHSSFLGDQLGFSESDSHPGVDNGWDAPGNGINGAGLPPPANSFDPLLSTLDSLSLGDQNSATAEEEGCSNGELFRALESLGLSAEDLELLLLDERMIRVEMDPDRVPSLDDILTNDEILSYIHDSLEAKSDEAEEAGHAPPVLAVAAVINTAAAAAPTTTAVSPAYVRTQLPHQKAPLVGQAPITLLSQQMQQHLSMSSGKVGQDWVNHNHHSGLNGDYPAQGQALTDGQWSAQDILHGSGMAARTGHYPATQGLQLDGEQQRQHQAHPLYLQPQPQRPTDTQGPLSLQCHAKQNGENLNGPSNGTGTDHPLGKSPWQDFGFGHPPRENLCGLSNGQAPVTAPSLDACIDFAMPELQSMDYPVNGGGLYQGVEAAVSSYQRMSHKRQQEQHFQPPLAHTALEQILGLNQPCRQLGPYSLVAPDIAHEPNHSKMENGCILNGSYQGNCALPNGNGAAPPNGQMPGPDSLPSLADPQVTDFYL

gmAhr2a [2] = target: T2, gmAhr2a (Gadus morhua, UniProt A0A6H1Z3G8); assay: XRE luciferase reporter gene assay in COS-7 cells, gmAhr2a with gmArnt1; type: cell-based, Atlantic cod (Gadus morhua); settings: for Activation of transcription of XRE-controlled luciferase reporter gene: increasing concentrations
T2 sequence (A0A6H1Z3G8 1-1127): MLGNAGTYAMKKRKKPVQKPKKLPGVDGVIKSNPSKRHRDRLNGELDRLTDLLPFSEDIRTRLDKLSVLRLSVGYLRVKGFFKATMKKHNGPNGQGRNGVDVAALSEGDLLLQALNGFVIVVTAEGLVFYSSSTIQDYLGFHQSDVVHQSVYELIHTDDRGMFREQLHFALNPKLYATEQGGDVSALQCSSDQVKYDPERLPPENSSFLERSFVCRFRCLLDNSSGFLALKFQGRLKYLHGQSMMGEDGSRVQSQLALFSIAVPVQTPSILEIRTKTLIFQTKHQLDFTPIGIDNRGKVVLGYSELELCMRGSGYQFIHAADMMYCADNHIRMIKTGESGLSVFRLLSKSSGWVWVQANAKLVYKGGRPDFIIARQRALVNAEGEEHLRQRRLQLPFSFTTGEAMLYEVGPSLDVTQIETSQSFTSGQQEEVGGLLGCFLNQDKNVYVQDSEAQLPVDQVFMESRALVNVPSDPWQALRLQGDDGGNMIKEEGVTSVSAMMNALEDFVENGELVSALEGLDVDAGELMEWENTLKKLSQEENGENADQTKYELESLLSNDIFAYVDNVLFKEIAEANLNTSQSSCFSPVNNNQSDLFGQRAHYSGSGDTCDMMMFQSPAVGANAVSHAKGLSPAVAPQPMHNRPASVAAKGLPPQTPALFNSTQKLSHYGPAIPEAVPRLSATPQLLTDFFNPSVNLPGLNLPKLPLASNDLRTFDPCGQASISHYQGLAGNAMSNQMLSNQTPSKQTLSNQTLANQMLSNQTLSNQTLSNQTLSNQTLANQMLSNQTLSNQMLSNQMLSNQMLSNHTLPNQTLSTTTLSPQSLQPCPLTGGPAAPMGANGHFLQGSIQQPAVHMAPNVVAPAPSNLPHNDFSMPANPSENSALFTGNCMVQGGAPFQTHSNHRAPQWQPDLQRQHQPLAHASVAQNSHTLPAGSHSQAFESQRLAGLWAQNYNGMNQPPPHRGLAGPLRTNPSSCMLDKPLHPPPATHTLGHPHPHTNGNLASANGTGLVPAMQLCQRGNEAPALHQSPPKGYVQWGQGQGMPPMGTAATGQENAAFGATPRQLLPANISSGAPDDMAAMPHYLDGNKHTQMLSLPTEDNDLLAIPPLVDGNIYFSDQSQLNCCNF

cyp1a = assay: Ex vivo precision-cut liver slices, cyp1a mRNA expression by qPCR; type: cell-based, Atlantic cod (Gadus morhua); settings: cod liver slices ex vivo, 1 nM was the lowest concentration used
COS-7 cells = assay: Cytotoxicity in COS-7 cells; type: cell-based, simian; settings: for TCDD the effect is at the highest concentration
gmAhr1a [3] = target: T1, gmAhr1a; assay: Velocity sedimentation radioligand binding to in vitro expressed gmAhr1a; set-up: species or system Atlantic cod (Gadus morhua); settings: single concentration, qualitative
fhAhr2a = assay: Velocity sedimentation radioligand binding to in vitro expressed fhAhr2a; set-up: species or system Fundulus heteroclitus; settings: single concentration, qualitative
gmahr1a and gmahr2a = assay: Ex vivo precision-cut liver slices, gmahr1a and gmahr2a mRNA expression; type: cell-based, Atlantic cod (Gadus morhua); settings: cod liver slices ex vivo, increasing concentrations
[4] = system: precision-cut liver slices; assay: Viability of precision-cut liver slices; type: cell-based, Atlantic cod (Gadus morhua); settings: 100 nM
How it was run: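 Precision-cut liver slices from juvenile Atlantic cod of both sexes (about 1.5–2 years old; tank-held in natural seawater at 9 °C, 12:12 h light/dark). Slices were exposed to Ahr agonist test compounds in 0.01% DMSO, with n=5–7 per compound. Viability was read by MTT reduction and cytotoxicity by LDH release.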

gmAhr2a [5] = target: T2, gmAhr2a; assay: Velocity sedimentation radioligand binding to in vitro expressed gmAhr2a; set-up: species or system Atlantic cod (Gadus morhua); settings: [3H]BNF 10 nM, single concentration, qualitative

Structure (SMILES) | Activation of transcription of XRE-controlled luciferase reporter gene (gmAhr1a [1]; COS-7 cells, gmAhr1a) | EC50 (in words) (gmAhr1a [1]; COS-7 cells, gmAhr1a, luciferase reporter) | Shape of concentration-response (gmAhr1a [1]; gmAhr1a) | Activation of transcription of XRE-controlled luciferase reporter gene (gmAhr2a [2]; COS-7 cells, gmAhr2a) | EC50 (in words) (gmAhr2a [2]; COS-7 cells, gmAhr2a, luciferase reporter) | Concentration at which cyp1a expression was induced (cyp1a) [nM] | Cell viability (COS-7 cells) | Specific binding of [3H]TCDD (gmAhr1a [3]; [3H]TCDD 2 nM) | Specific binding of [3H]TCDD (fhAhr2a; [3H]TCDD 2 nM) | pEC50 (gmAhr1a [1]) | Emax (gmAhr1a [1]; gmAhr1a compared with gmAhr2a) | pEC50 (gmAhr2a [2]) | Alterations in the expression of gmahr1a and gmahr2a (gmahr1a and gmahr2a) | Viability of liver slices [4] | Specific binding of [3H]BNF (gmAhr1a [3]; [3H]BNF 10 nM) | Specific binding of [3H]BNF (gmAhr2a [5]) | Specific binding of [3H]BNF (fhAhr2a; [3H]BNF 10 nM)
O=Cc1c2[nH]c3ccccc3c2cc2[nH]c3ccccc3c12 [FICZ, 6-formylindolo[3,2-b]carbazole] | activated | picomolar range | bi-phasic concentration-response | activated | picomolar range | 1 | no significant alterations in cell viabilities |  |  |  |  |  |  |  |  |  | 
Clc1cc2c(cc1Cl)Oc1cc(Cl)c(Cl)cc1O2 [TCDD, 2,3,7,8-Tetrachlorodibenzo-p-dioxin] | activated |  |  | activated |  | 1 | slight reduction in cell viability | Specific binding of [^3H]TCDD was observed | Specific binding of [^3H]TCDD was observed | ~9.00 | very similar | ~8.00 | no significant differences in transcript levels | reduced viability |  |  | 
Clc1ccc(-c2cc(Cl)c(Cl)c(Cl)c2)cc1Cl [PCB126, 3,3′,4,4′,5-pentachlorobiphenyl] | activated |  |  | activated |  |  |  |  |  |  |  |  |  |  |  |  | 
c1ccc2c(c1)cc1ccc3cccc4ccc2c1c34 [B[a]P] | activated |  |  | activated |  |  |  |  |  |  |  |  | no significant differences in transcript levels |  |  |  | 
O=c1cc(-c2ccccc2)oc2ccc3ccccc3c12 [BNF, β-naphthoflavone] | activated |  | tendencies to a biphasic concentration-response | activated |  |  | no significant alterations in cell viabilities |  |  |  |  |  |  |  | highest amount of specific binding | only weak or no specific binding | only weak or no specific binding
